Data reported in ChEMBL document CHEMBL2203015, “Synthesis and biological evaluation of 5-aryloxypyrazole derivatives bearing a rhodanine-3-aromatic acid as potential antimicrobial agents” (Bioorg Med Chem Lett, 2012).
≈ marks a conversion by molar mass, not a printed value.

How the values were obtained:
[1] = test system: Staphylococcus aureus; experiment: Antibacterial activity against multidrug-resistant Staphylococcus aureus CCARM 3506 incubated for 24 hrs serial dilution method; type: functional; settings: CCARM 3506, 24 h
[2] = test system: Staphylococcus aureus; experiment: Antibacterial activity against quinolone-resistant Staphylococcus aureus CCARM 3519 incubated for 24 hrs serial dilution method; type: functional; settings: CCARM 3519, 24 h
[3] = test system: Staphylococcus aureus; experiment: Potency index, ratio of MIC for norfloxacin to MIC for compound against multidrug-resistant Staphylococcus aureus CCARM 3167 incubated for 24 hrs serial dilution method; type: functional
[4] = test system: Staphylococcus aureus; experiment: Potency index, ratio of MIC for norfloxacin to MIC for compound against quinolone-resistant Staphylococcus aureus CCARM 3519 incubated for 24 hrs serial dilution method; type: functional
[5] = test system: Staphylococcus aureus; experiment: Potency index, ratio of MIC for oxacillin to MIC for compound against quinolone-resistant Staphylococcus aureus CCARM 3505 incubated for 24 hrs serial dilution method; type: functional
[6] = test system: Staphylococcus aureus; experiment: Potency index, ratio of MIC for norfloxacin to MIC for compound against multidrug-resistant Staphylococcus aureus CCARM 3506 incubated for 24 hrs serial dilution method; type: functional
[7] = test system: Staphylococcus aureus; experiment: Antibacterial activity against multidrug-resistant Staphylococcus aureus CCARM 3167 incubated for 24 hrs serial dilution method; type: functional; settings: CCARM 3167, 24 h
[8] = test system: Staphylococcus aureus; experiment: Potency index, ratio of MIC for oxacillin to MIC for compound against multidrug-resistant Staphylococcus aureus CCARM 3167 incubated for 24 hrs serial dilution method; type: functional
[9] = test system: Staphylococcus aureus; experiment: Antibacterial activity against Staphylococcus aureus RN 4220 incubated for 24 hrs serial dilution method; type: functional; settings: RN 4220, 24 h
[10] = test system: Staphylococcus aureus; experiment: Potency index, ratio of MIC for oxacillin to MIC for compound against quinolone-resistant Staphylococcus aureus CCARM 3519 incubated for 24 hrs serial dilution method; type: functional
[11] = test system: Staphylococcus aureus; experiment: Antibacterial activity against Staphylococcus aureus KCTC 209 incubated for 24 hrs serial dilution method; type: functional; settings: KCTC 209, 24 h
[12] = test system: Staphylococcus aureus; experiment: Antibacterial activity against quinolone-resistant Staphylococcus aureus CCARM 3505 incubated for 24 hrs serial dilution method; type: functional; settings: CCARM 3505, 24 h
[13] = test system: Staphylococcus aureus; experiment: Potency index, ratio of MIC for norfloxacin to MIC for compound against quinolone-resistant Staphylococcus aureus CCARM 3505 incubated for 24 hrs serial dilution method; type: functional
[14] = test system: Staphylococcus aureus; experiment: Potency index, ratio of MIC for oxacillin to MIC for compound against multidrug-resistant Staphylococcus aureus CCARM 3506 incubated for 24 hrs serial dilution method; type: functional
[15] = test system: Staphylococcus aureus; experiment: Antibacterial activity against Staphylococcus aureus KCTC 503 incubated for 24 hrs serial dilution method; type: functional; settings: KCTC 503, 24 h
[16] = test system: Escherichia coli; experiment: Antibacterial activity against Escherichia coli 1356 incubated for 24 hrs serial dilution method; type: functional; settings: Escherichia coli, 1356, 24 h
[17] = Toxicity against human HeLa cells incubated for 48 hrs by MTT assay; type: cell-based
Summary of the method: (§1)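 HeLa cells kept in DMEM with 10% FBS and penicillin-streptomycin (100 U/mL) at 37 °C, 5% CO₂, split with 0.25% trypsin at 80–90% confluence. After 3 passages, about 1 × 10⁴ cells per well were seeded and left overnight to attach. Compound exposure 48 h. MTT (5 mg/mL in PBS) added for 4 h, formazan dissolved in DMSO, OD read at 570 nm.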

[18] = test system: HeLa; experiment: Toxicity against human HeLa cells at 1 ug/ml incubated for 48 hrs by MTT assay; type: cell-based; summary of the method: as §1
[19] = test system: HeLa; experiment: Toxicity against human HeLa cells at 2 ug/ml incubated for 48 hrs by MTT assay; type: cell-based; summary of the method: as §1

Cc1nn(-c2ccccc2)c(Oc2ccc(Br)cc2)c1/C=C1\SC(=S)N([C@@H](Cc2c[nH]c3ccccc23)C(=O)O)C1=O
MIC [1]: 1 µg/mL (≈ 1.52 µM)
MIC [2]: 1 µg/mL (≈ 1.52 µM)
Ratio [3]: 4
Ratio [4]: 4
Ratio [5]: 64
Ratio [6]: 4
MIC [7]: 1 µg/mL (≈ 1.52 µM)
Ratio [8]: 64
MIC [9]: 2 µg/mL (≈ 3.03 µM)
Ratio [10]: 64
MIC [11]: > 64 µg/mL
MIC [12]: 1 µg/mL (≈ 1.52 µM)
Ratio [13]: 4
Ratio [14]: 64
MIC [15]: > 64 µg/mL
MIC [16]: > 64 µg/mL

Cc1nn(-c2ccccc2)c(Oc2ccc(Cl)cc2Cl)c1/C=C1\SC(=S)N([C@@H](Cc2c[nH]c3ccccc23)C(=O)O)C1=O
MIC [1]: 1 µg/mL (≈ 1.54 µM)
IC50 at 48 h ([17]; read-out: IC50): 5.76 µg/mL (≈ 8.87 µM)
MIC [2]: 1 µg/mL (≈ 1.54 µM)
Ratio [3]: 4
Ratio [4]: 4
Activity [18]: Non-toxic
Activity [19]: Non-toxic
Ratio [5]: 64
Ratio [6]: 4
MIC [7]: 1 µg/mL (≈ 1.54 µM)
Ratio [8]: 64
MIC [9]: 2 µg/mL (≈ 3.08 µM)
Ratio [10]: 64
MIC [11]: > 64 µg/mL
MIC [12]: 1 µg/mL (≈ 1.54 µM)
Ratio [13]: 4
Ratio [14]: 64
MIC [15]: > 64 µg/mL
MIC [16]: > 64 µg/mL

Cc1nn(-c2ccccc2)c(Oc2ccc(Cl)cc2Cl)c1/C=C1\SC(=S)N([C@@H](Cc2ccccc2)C(=O)O)C1=O
MIC [1]: 1 µg/mL (≈ 1.64 µM)
IC50 at 48 h [17]: 3.54 µg/mL (≈ 5.8 µM)
MIC [2]: 2 µg/mL (≈ 3.28 µM)
Ratio [3]: 8
Ratio [4]: 8
Activity [18]: Non-toxic
Activity [19]: Non-toxic
Ratio [5]: 32
Ratio [6]: 8
MIC [7]: 1 µg/mL (≈ 1.64 µM)
Ratio [8]: 32
MIC [9]: 2 µg/mL (≈ 3.28 µM)
Ratio [10]: 32
MIC [11]: > 64 µg/mL
MIC [12]: 2 µg/mL (≈ 3.28 µM)
Ratio [13]: 8
Ratio [14]: 32
MIC [15]: > 64 µg/mL
MIC [16]: > 64 µg/mL

Cc1ccc(Oc2c(/C=C3\SC(=S)N([C@@H](Cc4c[nH]c5ccccc45)C(=O)O)C3=O)c(C)nn2-c2ccccc2)c(C)c1
MIC [1]: 1 µg/mL (≈ 1.64 µM)
MIC [2]: 1 µg/mL (≈ 1.64 µM)
Ratio [3]: 4
Ratio [4]: 4
Ratio [5]: 64
Ratio [6]: 4
MIC [7]: 1 µg/mL (≈ 1.64 µM)
Ratio [8]: 64
MIC [9]: 2 µg/mL (≈ 3.29 µM)
Ratio [10]: 64
MIC [11]: > 64 µg/mL
MIC [12]: 1 µg/mL (≈ 1.64 µM)
Ratio [13]: 4
Ratio [14]: 64
MIC [15]: > 64 µg/mL
MIC [16]: > 64 µg/mL
